According to ChEMBL document CHEMBL3525963, “Tissue distribution and elimination of [14C]apixaban in rats” (Drug Metab Dispos, 2011):

How the values were obtained:
Parameters in all cases: dose 5 mg/kg, dosed compound name [14C]-apixaban, route oral
Conditions in all cases: in vivo
Muscle tissue [1] = assay: Biodistribution in female Sprague-Dawley rat muscle at 5 mg/kg, po administered as single dose measured after 1 hr; format: ADME, organism-based
Outline: (§1)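 [¹⁴C]Apixaban given by oral gavage at 5 mg/kg (100 μCi/kg) in 0.5% Tween 80 in Labrafil (1.0 mg/mL dosing solution) to rats fasted overnight through 4 h post-dose. One rat per time point; carcass frozen in hexane/dry ice. Quantitative whole-body autoradiography used 40 µm sagittal sections and a phosphor imaging plate calibrated with [¹⁴C]glucose standards (0.001–6.5 μCi/g). Read-out in µg eq apixaban/g; LLOQ 0.037 μg eq/g.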

Rattus norvegicus [2] = assay: Biodistribution in pregnant Sprague-Dawley rat placenta at 5 mg/kg, po administered as single dose measured after 8 hrs; format: ADME, organism-based
Spleen [3] = assay: Biodistribution in female Sprague-Dawley rat spleen at 5 mg/kg, po administered as single dose measured after 1 hr; format: ADME, organism-based; outline: as §1
Rattus norvegicus [4] = assay: Biodistribution in pregnant Sprague-Dawley rat amnion at 5 mg/kg, po administered as single dose measured after 24 hrs; format: ADME, organism-based
Rattus norvegicus [5] = assay: Biodistribution in male Sprague-Dawley rat brown fat at 5 mg/kg, po administered as single dose measured after 24 hrs; format: ADME, organism-based, Brown adipose tissue
Outline: (§2)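 Fasted male SD rats (225-252 g) each received one oral gavage dose of [14C]apixaban, 5 mg/kg (100 μCi/kg), in 0.5% Tween 80/Labrafil vehicle. One rat was killed per time point, from 0.5 to 168 h. Frozen carcasses were cut into 40 µm sagittal whole-body sections and read by QWBA phosphor imaging against [14C]glucose calibrants. Results are in µg apixaban eq/g; BLQ <0.037 µg eq/g.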

Blood [6] = assay: Biodistribution in female Sprague-Dawley rat blood at 5 mg/kg, po administered as single dose measured after 8 hrs; format: ADME, organism-based; outline: as §1
Lung = assay: Biodistribution in female Sprague-Dawley rat lung at 5 mg/kg, po administered as single dose measured after 1 hr; format: ADME, organism-based; outline: as §1
Rattus norvegicus [7] = assay: Biodistribution in pregnant Sprague-Dawley rat bone marrow at 5 mg/kg, po administered as single dose measured after 24 hrs; format: ADME, organism-based
Outline: (§3)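 Fasted pregnant SD rats (n=6, 270-319 g) each received one oral gavage dose of [14C]apixaban, 5 mg/kg (100 μCi/kg), in 0.5% Tween 80/Labrafil. One rat was killed at each of 0.5, 1, 4, 8, 24 and 48 h. Carcasses were frozen in hexane/dry ice, cut into 40 µm sagittal sections, exposed to phosphor plates and quantified against [14C]glucose standards as µg eq/g. LLOQ was 0.037 µg eq/g.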

Adrenal gland = assay: Biodistribution in male Sprague-Dawley rat adrenal gland at 5 mg/kg, po administered as single dose measured after 72 hrs; format: ADME, organism-based; outline: as §2
Rattus norvegicus [8] = assay: Biodistribution in male Sprague-Dawley rat pituitary gland at 5 mg/kg, po administered as single dose measured after 8 hrs; format: ADME, organism-based
Spleen [9] = assay: Biodistribution in female Sprague-Dawley rat spleen at 5 mg/kg, po administered as single dose measured after 24 hrs; format: ADME, organism-based
Outline: (§4)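 Quantitative whole-body autoradiography was run after a single 5 mg/kg (100 μCi/kg) oral gavage to fasted female or pregnant SD rats, one rat per time point. Carcasses were frozen in hexane/dry ice, and 40 µm sagittal sections were dried at −20°C for at least 48 h. Sections were exposed to a phosphor plate alongside [14C]glucose standards (0.001–6.5 µCi/g). Results are µg eq/g, with LLOQ 0.037 µg eq/g.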

Rattus norvegicus [10] = assay: Biodistribution in pregnant Sprague-Dawley rat amnion at 5 mg/kg, po administered as single dose measured after 48 hrs; format: ADME, organism-based; outline: as §3
Muscle tissue [11] = assay: Biodistribution in pregnant Sprague-Dawley rat muscle at 5 mg/kg, po administered as single dose measured after 1 hr; format: ADME, organism-based
Pancreas = assay: Biodistribution in male Sprague-Dawley rat pancreas at 5 mg/kg, po administered as single dose measured after 72 hrs; format: ADME, organism-based; outline: as §2
Rattus norvegicus [12] = assay: Biodistribution in male Sprague-Dawley rat bone marrow at 5 mg/kg, po administered as single dose measured after 4 hrs; format: ADME, organism-based
Outline: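 Fasted male rats, 225-252 g, received [14C]apixaban by single oral gavage at 100 μCi/kg in 0.5% Tween 80/Labrafil. One rat was killed per time point and the carcass frozen. Tissue radioactivity was quantified by QWBA (40 µm sagittal sections, phosphor plate, [14C]glucose calibration) as µg eq apixaban/g, with LLOQ 0.037 μg eq/g.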

Muscle tissue [13] = assay: Biodistribution in male Sprague-Dawley rat muscle at 5 mg/kg, po administered as single dose measured after 8 hrs; format: ADME, organism-based
Outline: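 [14C]apixaban (1.0 mg/mL, 20 μCi/mL) in 0.5% Tween 80 in Labrafil, given by oral gavage at 100 μCi/kg to male rats (225-252 g) fasted overnight through 4 h post-dose. One rat per time point. Carcasses frozen in hexane/dry ice and cut into 40 µm sagittal sections. QWBA read on phosphor plates against [14C]glucose standards, reported as µg eq/g. LLOQ 0.037 µg eq/g.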

Rattus norvegicus [14] = assay: Biodistribution in pregnant Sprague-Dawley rat brown fat at 5 mg/kg, po administered as single dose measured after 24 hrs; format: ADME, organism-based, Brown adipose tissue; outline: as §3
Rattus norvegicus [15] = assay: Biodistribution in male Sprague-Dawley rat pituitary gland at 5 mg/kg, po administered as single dose measured after 72 hrs; format: ADME, organism-based; outline: as §2
Blood [16] = assay: Biodistribution in male Sprague-Dawley rat blood at 5 mg/kg, po administered as single dose measured after 8 hrs; format: ADME, organism-based; outline: as §1
Rattus norvegicus [17] = assay: Biodistribution in pregnant Sprague-Dawley rat kidney cortex at 5 mg/kg, po administered as single dose measured after 48 hrs; format: ADME, organism-based; outline: as §3
[18] = Drug level in lactating Sprague-Dawley rat milk at 5 mg/kg, po administered as single dose after 6 hrs; format: ADME, organism-based
Harderian gland = assay: Biodistribution in pregnant Sprague-Dawley rat harderian gland at 5 mg/kg, po administered as single dose measured after 24 hrs; format: ADME, organism-based; outline: as §3
Rattus norvegicus [19] = assay: Biodistribution in female Sprague-Dawley rat pituitary gland at 5 mg/kg, po administered as single dose measured after 8 hrs; format: ADME, organism-based
Outline: (§5)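 [14C]apixaban (20 μCi/mL in dosing solution) in 0.5% Tween 80 in Labrafil given by oral gavage to fasted female rats, 206-213 g, at 100 μCi/kg. One rat per time point was euthanized and snap-frozen. Sagittal 40 µm whole-body sections were read by QWBA phosphor imaging against [14C]glucose standards. Results are in µg eq apixaban/g, with LLOQ 0.037 μg eq/g.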

Rattus norvegicus [20] = assay: Biodistribution in female Sprague-Dawley rat bone marrow at 5 mg/kg, po administered as single dose measured after 1 hr; format: ADME, organism-based; outline: as §5
Rattus norvegicus [21] = assay: Biodistribution in female Sprague-Dawley rat kidney cortex at 5 mg/kg, po administered as single dose measured after 72 hrs; format: ADME, organism-based; outline: as §4
Thymus = assay: Biodistribution in pregnant Sprague-Dawley rat thymus at 5 mg/kg, po administered as single dose measured after 1 hr; format: ADME, organism-based

COc1ccc(-n2nc(C(N)=O)c3c2C(=O)N(c2ccc(N4CCCC[14C]4=O)cc2)CC3)cc1
Radiolabel recovery (Muscle tissue [1]): 0.27 ugequiv/g
Radiolabel recovery (Rattus norvegicus [2]): 0.1 ugequiv/g
Radiolabel recovery (Spleen [3]): 0.35 ugequiv/g
Radiolabel recovery (Rattus norvegicus [4]): 3.52 ugequiv/g
Radiolabel recovery (Rattus norvegicus [5]): Not sampled as not visualised in autoradiograph
Radiolabel recovery (Blood [6]): 0.17 ugequiv/g
Radiolabel recovery (Lung): 0.883 ugequiv/g
Radiolabel recovery (Rattus norvegicus [7]): Not detected assumed BLQ
Radiolabel recovery (Adrenal gland): Not sampled as not visualised in autoradiograph
Radiolabel recovery (Rattus norvegicus [8]): 0.07 ugequiv/g
Radiolabel recovery (Spleen [9]): Not detected assumed BLQ
Radiolabel recovery (Rattus norvegicus [10]): Not sampled as not visualised in autoradiograph
Radiolabel recovery (Muscle tissue [11]): 0.46 ugequiv/g
Radiolabel recovery (Pancreas): Not detected assumed BLQ
Radiolabel recovery (Rattus norvegicus [12]): 0.32 ugequiv/g
Radiolabel recovery (Muscle tissue [13]): 0.06 ugequiv/g
Radiolabel recovery (Rattus norvegicus [14]): Not detected assumed BLQ
Radiolabel recovery (Rattus norvegicus [15]): Not detected assumed BLQ
Radiolabel recovery (Blood [16]): 0.08 ugequiv/g
Radiolabel recovery (Rattus norvegicus [17]): Not detected assumed BLQ
Radiolabel recovery [18]: 8.92 µg/mL
Radiolabel recovery (Harderian gland): Not detected assumed BLQ
Radiolabel recovery (Rattus norvegicus [19]): 0.22 ugequiv/g
Radiolabel recovery (Rattus norvegicus [20]): 0.41 ugequiv/g
Radiolabel recovery (Rattus norvegicus [21]): Not detected assumed BLQ
Radiolabel recovery (Thymus): 0.58 ugequiv/g
